Reference: ChEMBL document CHEMBL4689842, “EUbOPEN Chemogenomics Library wave 1” (2021)
Values joined by “and” are separate entries in the source; they are usually repeats but may differ in a detail not shown here. Equal entries are not always repeated.

Tested on: Fibroblast
Assay: Multiplex assay against human fibroblast
Format: toxicity, cell-based
How it was run: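 With compound added, live cells were imaged on a CQ1 microscope at 37°C and 5% CO2; staining with Hoechst33342, BioTracker Green Microtubule Cytoskeleton Dye, MitoTracker Red and Annexin V Alexa Fluor 680 had been done at seeding. The CellPathfinder machine-learning gating scheme split cells into Hoechst high-intensity objects or normal cells, normal cells into healthy, pyknosed or fragmented nuclei, and pyknosed cells into mitotic or apoptotic. The tubulin, mitochondrial-mass and membrane-permeability phenotypes are per cents of healthy-nucleus cells.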

[1] = 12 h, 1 µM, compound concentration 1 uM, replicate 1
[2] = 12 h, 1 µM, compound concentration 1 uM, replicate 2
[3] = 12 h, 10 µM, compound concentration 10 uM, replicate 1
[4] = 12 h, 10 µM, compound concentration 10 uM, replicate 2
[5] = 24 h, 1 µM, compound concentration 1 uM, replicate 1
[6] = 24 h, 1 µM, compound concentration 1 uM, replicate 2
[7] = 24 h, 10 µM, compound concentration 10 uM, replicate 1
[8] = 24 h, 10 µM, compound concentration 10 uM, replicate 2
[9] = 48 h, 1 µM, compound concentration 1 uM, replicate 1
[10] = 48 h, 1 µM, compound concentration 1 uM, replicate 2
[11] = 48 h, 10 µM, compound concentration 10 uM, replicate 1
[12] = 48 h, 10 µM, compound concentration 10 uM, replicate 2

For `CN(C)C(=O)/C(C#N)=C/c1ccc(-c2nc3cnc4[nH]ccc4c3n2C2CCCCC2)o1`, the “Population Apoptotic (%)” value [1] was 67%, the “Population Fragmented Nuclei (%)” value [1] was 27% and the “Population Healthy Nuclei (%)” value [1] was 43%. The “Population Hoechst High Intensity Objects (%)” value [1] was 19%, the “Population Membrane Permeable-Phenotype (%)” value [1] was 26% and the “Population Mitochondria Different-Phenotype (%)” value [1] was 17%. For the same compound, the “Population Mitotic Cells (%)” value [1] was 32%, the “Population Normal (%)” value [1] was 80% and the “Population Pyknosed Nuclei (%)” value [1] was 29%. For the same compound, the “Population Tubulin-Different-Phenotype (%)” value [1] was 36%, the “Total Cell Count” value [1] was 131 and the “Population Apoptotic (%)” value [2] was 57%. For the same compound, the “Population Fragmented Nuclei (%)” value [2] was 4%, the “Population Healthy Nuclei (%)” value [2] was 87% and the “Population Hoechst High Intensity Objects (%)” value [2] was 2%. For the same compound, the “Population Membrane Permeable-Phenotype (%)” value [2] was 2%, the “Population Mitochondria Different-Phenotype (%)” value [2] was 6% and the “Population Mitotic Cells (%)” value [2] was 42%. For the same compound, the “Population Normal (%)” value [2] was 97%, the “Population Pyknosed Nuclei (%)” value [2] was 7% and the “Population Tubulin-Different-Phenotype (%)” value [2] was 24%. The “Total Cell Count” value [2] was 75, the “Population Apoptotic (%)” value [3] was 51% and the “Population Fragmented Nuclei (%)” value [3] was 28%. The “Population Healthy Nuclei (%)” value [3] was 38%, the “Population Hoechst High Intensity Objects (%)” value [3] was 61% and the “Population Membrane Permeable-Phenotype (%)” value [3] was 22%. The “Population Mitochondria Different-Phenotype (%)” value [3] was 11%, the “Population Mitotic Cells (%)” value [3] was 48% and the “Population Normal (%)” value [3] was 38%. The “Population Pyknosed Nuclei (%)” value [3] was 32%, the “Population Tubulin-Different-Phenotype (%)” value [3] was 65% and the “Total Cell Count” value [3] was 515. The “Population Apoptotic (%)” value [4] was 18%, the “Population Fragmented Nuclei (%)” value [4] was 20% and the “Population Healthy Nuclei (%)” value [4] was 62%. For the same compound, the “Population Hoechst High Intensity Objects (%)” value [4] was 54%, the “Population Membrane Permeable-Phenotype (%)” value [4] was 13% and the “Population Mitochondria Different-Phenotype (%)” value [4] was 63%. For the same compound, the “Population Mitotic Cells (%)” value [4] was 81%, the “Population Normal (%)” value [4] was 45% and the “Population Pyknosed Nuclei (%)” value [4] was 17%. For the same compound, the “Population Tubulin-Different-Phenotype (%)” value [4] was 70%, the “Total Cell Count” value [4] was 91 and the “Population Apoptotic (%)” value [5] was 43%. For the same compound, the “Population Fragmented Nuclei (%)” value [5] was 34%, the “Population Healthy Nuclei (%)” value [5] was 46% and the “Population Hoechst High Intensity Objects (%)” value [5] was 14%. For the same compound, the “Population Membrane Permeable-Phenotype (%)” value [5] was 33%, the “Population Mitochondria Different-Phenotype (%)” value [5] was 5% and the “Population Mitotic Cells (%)” value [5] was 56%. For the same compound, the “Population Normal (%)” value [5] was 85%, the “Population Pyknosed Nuclei (%)” value [5] was 19% and the “Population Tubulin-Different-Phenotype (%)” value [5] was 41%. The “Total Cell Count” value [5] was 141, the “Population Apoptotic (%)” value [6] was 54% and the “Population Fragmented Nuclei (%)” value [6] was 5%. The “Population Healthy Nuclei (%)” value [6] was 84%, the “Population Hoechst High Intensity Objects (%)” value [6] was 4% and the “Population Membrane Permeable-Phenotype (%)” value [6] was 2%. The “Population Mitochondria Different-Phenotype (%)” value [6] was 10%, the “Population Mitotic Cells (%)” value [6] was 45% and the “Population Normal (%)” value [6] was 95%. For the same compound, the “Population Pyknosed Nuclei (%)” value [6] was 9%, the “Population Tubulin-Different-Phenotype (%)” value [6] was 36% and the “Total Cell Count” value [6] was 81. The “Population Apoptotic (%)” value [7] was 35%, the “Population Fragmented Nuclei (%)” value [7] was 27% and the “Population Healthy Nuclei (%)” value [7] was 25%. The “Population Hoechst High Intensity Objects (%)” value [7] was 61%, the “Population Membrane Permeable-Phenotype (%)” value [7] was 28% and the “Population Mitochondria Different-Phenotype (%)” value [7] was 18%. The “Population Mitotic Cells (%)” value [7] was 64%, the “Population Normal (%)” value [7] was 38% and the “Population Pyknosed Nuclei (%)” value [7] was 47%. For the same compound, the “Population Tubulin-Different-Phenotype (%)” value [7] was 64%, the “Total Cell Count” value [7] was 606 and the “Population Apoptotic (%)” value [8] was 44%. For the same compound, the “Population Fragmented Nuclei (%)” value [8] was 28%, the “Population Healthy Nuclei (%)” value [8] was 53% and the “Population Hoechst High Intensity Objects (%)” value [8] was 54%. For the same compound, the “Population Membrane Permeable-Phenotype (%)” value [8] was 12%, the “Population Mitochondria Different-Phenotype (%)” value [8] was 49% and the “Population Mitotic Cells (%)” value [8] was 55%. For the same compound, the “Population Normal (%)” value [8] was 45%, the “Population Pyknosed Nuclei (%)” value [8] was 17% and the “Population Tubulin-Different-Phenotype (%)” value [8] was 45%. For the same compound, the “Total Cell Count” value [8] was 125, the “Population Apoptotic (%)” value [9] was 52% and the “Population Fragmented Nuclei (%)” value [9] was 33%. For the same compound, the “Population Healthy Nuclei (%)” value [9] was 37%, the “Population Hoechst High Intensity Objects (%)” value [9] was 15% and the “Population Membrane Permeable-Phenotype (%)” value [9] was 24%. The “Population Mitochondria Different-Phenotype (%)” value [9] was 8%, the “Population Mitotic Cells (%)” value [9] was 47% and the “Population Normal (%)” value [9] was 84%. For the same compound, the “Population Pyknosed Nuclei (%)” value [9] was 29%, the “Population Tubulin-Different-Phenotype (%)” value [9] was 46% and the “Total Cell Count” value [9] was 143. The “Population Apoptotic (%)” value [10] was 100%, the “Population Fragmented Nuclei (%)” value [10] was 24% and the “Population Healthy Nuclei (%)” value [10] was 72%. The “Population Hoechst High Intensity Objects (%)” value [10] was 10%, the “Population Membrane Permeable-Phenotype (%)” value [10] was 14% and the “Population Mitochondria Different-Phenotype (%)” value [10] was 5%. For the same compound, the “Population Mitotic Cells (%)” value [10] was 0%, the “Population Normal (%)” value [10] was 89% and the “Population Pyknosed Nuclei (%)” value [10] was 2%. For the same compound, the “Population Tubulin-Different-Phenotype (%)” value [10] was 24%, the “Total Cell Count” value [10] was 119 and the “Population Apoptotic (%)” value [11] was 37%. For the same compound, the “Population Fragmented Nuclei (%)” value [11] was 28%, the “Population Healthy Nuclei (%)” value [11] was 28% and the “Population Hoechst High Intensity Objects (%)” value [11] was 62%. The “Population Membrane Permeable-Phenotype (%)” value [11] was 30%, the “Population Mitochondria Different-Phenotype (%)” value [11] was 11% and the “Population Mitotic Cells (%)” value [11] was 62%. For the same compound, the “Population Normal (%)” value [11] was 37%, the “Population Pyknosed Nuclei (%)” value [11] was 42% and the “Population Tubulin-Different-Phenotype (%)” value [11] was 57%. The “Total Cell Count” value [11] was 650, the “Population Apoptotic (%)” value [12] was 57% and the “Population Fragmented Nuclei (%)” value [12] was 31%. For the same compound, the “Population Healthy Nuclei (%)” value [12] was 57%, the “Population Hoechst High Intensity Objects (%)” value [12] was 43% and the “Population Membrane Permeable-Phenotype (%)” value [12] was 9%. For the same compound, the “Population Mitochondria Different-Phenotype (%)” value [12] was 9%, the “Population Mitotic Cells (%)” value [12] was 42% and the “Population Normal (%)” value [12] was 56%. For the same compound, the “Population Pyknosed Nuclei (%)” value [12] was 11%, the “Population Tubulin-Different-Phenotype (%)” value [12] was 62% and the “Total Cell Count” value [12] was 307.

For `Cn1cncc1[C@@](O)(COc1ccc(C#N)cc1-c1ccc(OC(F)(F)F)cc1)c1ccc(C#N)cc1` [A-108], the “Population Apoptotic (%)” value [3] was 53% and 83%, the “Population Fragmented Nuclei (%)” value [3] was 39% and 19% and the “Population Healthy Nuclei (%)” value [3] was 44% and 66%. For the same compound, the “Population Hoechst High Intensity Objects (%)” value [3] was 15% and 12%, the “Population Membrane Permeable-Phenotype (%)” value [3] was 23% and 8% and the “Population Mitochondria Different-Phenotype (%)” value [3] was 20% and 7%. The “Population Mitotic Cells (%)” value [3] was 46% and 16%, the “Population Normal (%)” value [3] was 84% and 87% and the “Population Pyknosed Nuclei (%)” value [3] was 15% and 14%. For the same compound, the “Total Cell Count” value [3] was 192 and 337, the “Population Apoptotic (%)” value [4] was 42% and 57% and the “Population Fragmented Nuclei (%)” value [4] was 52% and 61%. The “Population Healthy Nuclei (%)” value [4] was 34% and 26%, the “Population Hoechst High Intensity Objects (%)” value [4] was 32% and the “Population Membrane Permeable-Phenotype (%)” value [4] was 0% and 5%. For the same compound, the “Population Mitotic Cells (%)” value [4] was 57% and 42%, the “Population Normal (%)” value [4] was 67% and the “Population Pyknosed Nuclei (%)” value [4] was 12% and 11%. For the same compound, the “Population Tubulin-Different-Phenotype (%)” value [4] was 26% and 52%, the “Total Cell Count” value [4] was 82 and 94 and the “Population Apoptotic (%)” value [7] was 54% and 58%. The “Population Fragmented Nuclei (%)” value [7] was 40% and 16%, the “Population Healthy Nuclei (%)” value [7] was 47% and 69% and the “Population Hoechst High Intensity Objects (%)” value [7] was 11% and 16%. The “Population Membrane Permeable-Phenotype (%)” value [7] was 3% and 7%, the “Population Mitotic Cells (%)” value [7] was 45% and 41% and the “Population Normal (%)” value [7] was 88% and 83%. For the same compound, the “Population Pyknosed Nuclei (%)” value [7] was 14%, the “Total Cell Count” value [7] was 216 and 318 and the “Population Apoptotic (%)” value [8] was 50% and 62%. For the same compound, the “Population Fragmented Nuclei (%)” value [8] was 50%, the “Population Healthy Nuclei (%)” value [8] was 43% and 37% and the “Population Hoechst High Intensity Objects (%)” value [8] was 29% and 21%. The “Population Membrane Permeable-Phenotype (%)” value [8] was 14% and 16%, the “Population Mitochondria Different-Phenotype (%)” value [8] was 66% and 28% and the “Population Mitotic Cells (%)” value [8] was 50% and 37%. The “Population Normal (%)” value [8] was 70% and 78%, the “Population Pyknosed Nuclei (%)” value [8] was 6% and 11% and the “Population Tubulin-Different-Phenotype (%)” value [8] was 37% and 52%. For the same compound, the “Total Cell Count” value [8] was 88 and 85.
